Reference: ChEMBL document CHEMBL1799942, “Design, synthesis and antifungal activities of novel 1,2,4-triazole derivatives” (2011)
Values after ≈ are worked out from the molar mass of the structure shown.

Legend:
Format in all cases: functional
Candida parapsilosis = experiment: Antifungal activity against Candida parapsilosis ATCC 0306392 by micro-broth dilution method; details: Lodderomyces parapsilosis
In short: (§1)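 Micro-broth dilution per NCCLS M27-A2. The C. parapsilosis strain is the ATCC 0306392 quality-control standard tested in each assay; the C. tropicalis strain is a clinical isolate. Compounds were in DMSO, serially diluted in growth medium, inoculated and incubated at 35 °C. MIC80 is the first well with about 80% growth reduction relative to the drug-free well.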

Aspergillus fumigatus = experiment: Antifungal activity against Aspergillus fumigatus after 7 days by micro-broth dilution method; details: 168 h
In short: (§2)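 Broth microdilution following the NCCLS yeast reference method (M27-A2), run on clinical isolates of filamentous fungi. Compounds were dissolved in DMSO, serially diluted in growth medium, inoculated and incubated at 35 °C. Growth was read at 7 days. MIC80 is the first well with about 80% less growth than the drug-free well.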

Candida albicans = experiment: Antifungal activity against Candida albicans ATCC Y0109 after 24 hrs by micro-broth dilution method; details: ATCC Y0109, 24 h
In short: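 Micro-broth dilution per NCCLS M27-A2 on the quality-control standard strain ATCC Y0109, included in each assay. Compounds were dissolved in DMSO, serially diluted in growth medium, inoculated and incubated at 35 °C, with growth read at 24 h. MIC80 is the first well showing roughly 80% growth reduction versus the drug-free well.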

Nannizzia gypsea = experiment: Antifungal activity against Microsporum gypseum after 7 days by micro-broth dilution method; details: 168 h; in short: as §2
Trichophyton rubrum = experiment: Antifungal activity against Trichophyton rubrum after 7 days by micro-broth dilution method; details: 168 h; in short: as §2
Candida tropicalis = experiment: Antifungal activity against Candida tropicalis by micro-broth dilution method; in short: as §1
[1] = Antifungal activity against Fonsecaea compacta by micro-broth dilution method; in short: as §2
Cryptococcus neoformans = experiment: Antifungal activity against Cryptococcus neoformans ATCC BLS108 after 72 hrs by micro-broth dilution method; details: ATCC BLS108, 72 h
In short: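 NCCLS M27-A2 microdilution on the ATCC BLS108 quality-control strain, tested in every assay. Compounds were taken up in DMSO, serially diluted in growth medium, inoculated and incubated at 35 °C. Growth was scored at 72 h. MIC80 is the first well with about 80% lower growth than the drug-free control well.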

Structure (SMILES)	MIC80 (Candida parapsilosis)	MIC80 (Aspergillus fumigatus)	MIC80 (Candida albicans)	MIC80 (Nannizzia gypsea)	MIC80 (Trichophyton rubrum)	MIC80 (Candida tropicalis)	MIC80 [1]	MIC80 (Cryptococcus neoformans)
CCC(=O)Nc1ccc(N2CCN(CC(O)(Cn3cncn3)c3ccc(F)cc3F)CC2)c(F)c1 (racemic)	0.0625 µg/mL (≈ 0.128 µM)	4 µg/mL (≈ 8.19 µM)	0.0625 µg/mL (≈ 0.128 µM)	0.25 µg/mL (≈ 0.512 µM)	0.0625 µg/mL (≈ 0.128 µM)	0.0625 µg/mL (≈ 0.128 µM)	1 µg/mL (≈ 2.05 µM)	1 µg/mL (≈ 2.05 µM)
CCCC(=O)Nc1ccc(N2CCN(CC(O)(Cn3cncn3)c3ccc(F)cc3F)CC2)c(F)c1 (racemic)	0.0156 µg/mL (≈ 0.031 µM)	1 µg/mL (≈ 1.99 µM)	0.0156 µg/mL (≈ 0.031 µM)	0.0156 µg/mL (≈ 0.031 µM)	0.0156 µg/mL (≈ 0.031 µM)	0.0156 µg/mL (≈ 0.031 µM)	0.25 µg/mL (≈ 0.497 µM)	0.25 µg/mL (≈ 0.497 µM)
CC(C)C(=O)Nc1ccc(N2CCN(CC(O)(Cn3cncn3)c3ccc(F)cc3F)CC2)c(F)c1 (racemic)	0.25 µg/mL (≈ 0.497 µM)	> 64 µg/mL	0.0625 µg/mL (≈ 0.124 µM)	0.0625 µg/mL (≈ 0.124 µM)	0.0625 µg/mL (≈ 0.124 µM)	4 µg/mL (≈ 7.96 µM)	1 µg/mL (≈ 1.99 µM)	16 µg/mL (≈ 31.8 µM)
CCCCC(=O)Nc1ccc(N2CCN(CC(O)(Cn3cncn3)c3ccc(F)cc3F)CC2)c(F)c1 (racemic)	0.25 µg/mL (≈ 0.484 µM)	1 µg/mL (≈ 1.94 µM)	0.0156 µg/mL (≈ 0.0302 µM)	0.25 µg/mL (≈ 0.484 µM)	0.25 µg/mL (≈ 0.484 µM)	0.25 µg/mL (≈ 0.484 µM)	1 µg/mL (≈ 1.94 µM)	1 µg/mL (≈ 1.94 µM)
CCCCCC(=O)Nc1ccc(N2CCN(CC(O)(Cn3cncn3)c3ccc(F)cc3F)CC2)c(F)c1 (racemic)	0.25 µg/mL (≈ 0.471 µM)	1 µg/mL (≈ 1.88 µM)	0.0039 µg/mL (≈ 0.00735 µM)	0.25 µg/mL (≈ 0.471 µM)	0.0156 µg/mL (≈ 0.0294 µM)	0.0625 µg/mL (≈ 0.118 µM)	0.25 µg/mL (≈ 0.471 µM)	0.0625 µg/mL (≈ 0.118 µM)
CCCCCCC(=O)Nc1ccc(N2CCN(CC(O)(Cn3cncn3)c3ccc(F)cc3F)CC2)c(F)c1 (racemic)	0.0625 µg/mL (≈ 0.115 µM)	1 µg/mL (≈ 1.84 µM)	0.00097 µg/mL (≈ 0.00178 µM)	0.0625 µg/mL (≈ 0.115 µM)	0.0156 µg/mL (≈ 0.0286 µM)	0.0625 µg/mL (≈ 0.115 µM)	0.25 µg/mL (≈ 0.459 µM)	0.0625 µg/mL (≈ 0.115 µM)
CCCCCCCC(=O)Nc1ccc(N2CCN(CC(O)(Cn3cncn3)c3ccc(F)cc3F)CC2)c(F)c1 (racemic)	0.0625 µg/mL (≈ 0.112 µM)	1 µg/mL (≈ 1.79 µM)	0.0625 µg/mL (≈ 0.112 µM)	0.0625 µg/mL (≈ 0.112 µM)	0.0039 µg/mL (≈ 0.00698 µM)	0.0625 µg/mL (≈ 0.112 µM)	0.25 µg/mL (≈ 0.448 µM)	0.25 µg/mL (≈ 0.448 µM)
O=C(Cc1ccccc1)Nc1ccc(N2CCN(CC(O)(Cn3cncn3)c3ccc(F)cc3F)CC2)c(F)c1 (racemic)	0.0625 µg/mL (≈ 0.114 µM)	64 µg/mL (≈ 116 µM)	0.0156 µg/mL (≈ 0.0283 µM)	0.0156 µg/mL (≈ 0.0283 µM)	0.0039 µg/mL (≈ 0.00708 µM)	0.0625 µg/mL (≈ 0.114 µM)	0.0625 µg/mL (≈ 0.114 µM)	1 µg/mL (≈ 1.82 µM)

Next, values leading:

MIC80 (Candida parapsilosis)	MIC80 (Aspergillus fumigatus)	MIC80 (Candida albicans)	MIC80 (Nannizzia gypsea)	MIC80 (Trichophyton rubrum)	MIC80 (Candida tropicalis)	MIC80 [1]	MIC80 (Cryptococcus neoformans)	Structure (SMILES)
0.0039 µg/mL (≈ 0.00716 µM)	1 µg/mL (≈ 1.84 µM)	64 µg/mL (≈ 117 µM)	0.0039 µg/mL (≈ 0.00716 µM)	0.0039 µg/mL (≈ 0.00716 µM)	0.0039 µg/mL (≈ 0.00716 µM)	0.0156 µg/mL (≈ 0.0286 µM)	0.0156 µg/mL (≈ 0.0286 µM)	O=C(Nc1ccc(N2CCN(CC(O)(Cn3cncn3)c3ccc(F)cc3F)CC2)c(F)c1)C(F)(F)Cl (racemic)
0.0039 µg/mL (≈ 0.00738 µM)	1 µg/mL (≈ 1.89 µM)	0.0156 µg/mL (≈ 0.0295 µM)	> 64 µg/mL	0.0156 µg/mL (≈ 0.0295 µM)	0.0039 µg/mL (≈ 0.00738 µM)	0.25 µg/mL (≈ 0.473 µM)	0.0625 µg/mL (≈ 0.118 µM)	O=C(Nc1ccc(N2CCN(CC(O)(Cn3cncn3)c3ccc(F)cc3F)CC2)c(F)c1)C(F)(F)F (racemic)
0.0156 µg/mL (≈ 0.0302 µM)	64 µg/mL (≈ 124 µM)	0.0156 µg/mL (≈ 0.0302 µM)	0.0156 µg/mL (≈ 0.0302 µM)	0.0156 µg/mL (≈ 0.0302 µM)	0.0156 µg/mL (≈ 0.0302 µM)	0.0625 µg/mL (≈ 0.121 µM)	0.25 µg/mL (≈ 0.484 µM)	CC(C)(C)C(=O)Nc1ccc(N2CCN(CC(O)(Cn3cncn3)c3ccc(F)cc3F)CC2)c(F)c1 (racemic)
0.0156 µg/mL (≈ 0.0318 µM)	4 µg/mL (≈ 8.15 µM)	0.0039 µg/mL (≈ 0.00794 µM)	0.0625 µg/mL (≈ 0.127 µM)	0.0625 µg/mL (≈ 0.127 µM)	0.0156 µg/mL (≈ 0.0318 µM)	0.0625 µg/mL (≈ 0.127 µM)	0.25 µg/mL (≈ 0.509 µM)	O=C(CCl)Nc1ccc(N2CCN(CC(O)(Cn3cncn3)c3ccc(F)cc3F)CC2)cc1 (racemic)
0.0039 µg/mL (≈ 0.0074 µM)	1 µg/mL (≈ 1.9 µM)	0.00097 µg/mL (≈ 0.00184 µM)	0.0039 µg/mL (≈ 0.0074 µM)	0.0156 µg/mL (≈ 0.0296 µM)	0.0039 µg/mL (≈ 0.0074 µM)	0.0625 µg/mL (≈ 0.119 µM)	0.0625 µg/mL (≈ 0.119 µM)	O=C(Nc1ccc(N2CCN(CC(O)(Cn3cncn3)c3ccc(F)cc3F)CC2)cc1)C(F)(F)Cl (racemic)
0.0039 µg/mL (≈ 0.00764 µM)	1 µg/mL (≈ 1.96 µM)	0.00097 µg/mL (≈ 0.0019 µM)	0.0039 µg/mL (≈ 0.00764 µM)	0.0156 µg/mL (≈ 0.0306 µM)	0.00097 µg/mL (≈ 0.0019 µM)	0.0156 µg/mL (≈ 0.0306 µM)	0.0156 µg/mL (≈ 0.0306 µM)	O=C(Nc1ccc(N2CCN(CC(O)(Cn3cncn3)c3ccc(F)cc3F)CC2)cc1)C(F)(F)F (racemic)
